Measured values: ChEMBL document CHEMBL4680077, “Differentiation of skeletal osteogenic progenitor cells to osteoblasts with 3,4-diarylbenzopyran based amide derivatives: Novel osteogenic agents” (Eur J Med Chem, 2016)
The source made the active and inactive calls. The rule behind the calls is not given here.

Experiments:
Calvarial osteoblast [1] = test: Induction of osteoblast differentiation in mouse calvarial osteoblast assessed as increase in RUNX-2 mRNA expression at 1 pM incubated for 24 hrs by qPCR analysis; type: functional, cell-based
Method in brief: (§1)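 Calvarial osteoblasts were treated at 1 pM for 24 and 48 h. Total RNA was extracted with TRIzol, and cDNA was made from 2 µg RNA. qPCR ran 40 cycles for BMP-2, RUNX-2, OCN and collagen type 1, with normalization to GAPDH. Mean ± SEM of three independent experiments.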

[2] = Acute toxicity in Swiss albino mouse assessed as relative brain weight at 50 mg/kg, po measured after 7 days (reference value: 1.63 +/- 0.13 %); type: organism-based; details: in vivo, 168 h, time 7 day
[3] = Acute toxicity in Swiss albino mouse assessed as relative spleen weight at 5 mg/kg, po measured after 7 days (reference value: 0.73 +/- 0.14 %); type: organism-based; details: in vivo, 168 h, time 7 day
[4] = Half life in Sprague-Dawley rat at 1 mg/kg, iv measured upto 24 hrs by LC-MS/MS analysis; type: ADME, organism-based; details: in vivo
[5] = Volume of distribution in Sprague-Dawley rat at 1 mg/kg, po measured upto 24 hrs by LC-MS/MS analysis; type: ADME, organism-based; details: in vivo
Method in brief: (§2)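 Female Sprague-Dawley rats (n = 4), fasted overnight 12–14 h, dosed orally at 1 mg kg-1 as a 0.25% CMC suspension and fed 3 h post-dose. Retro-orbital blood was taken from 0.25 to 24 h. Plasma was hexane-extracted and assayed by LC-MS/MS. Cmax and Tmax were read from the data; other parameters came from non-compartmental analysis. Mean ± S.D.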

[6] = Acute toxicity in Swiss albino mouse assessed as absolute spleen weight at 5 mg/kg, po measured after 7 days (reference value: 0.17 +/- 0.03 g); type: organism-based; details: in vivo, 168 h, time 7 day
[7] = Acute toxicity in Swiss albino mouse assessed as relative uterus weight at 50 mg/kg, po measured after 7 days (reference value: 1.63 +/- 0.71 %); type: organism-based; details: in vivo, 168 h, time 7 day
[8] = Acute toxicity in Swiss albino mouse assessed as neutrophil count at 1000 mg/kg, po measured after 7 days (reference value: 41.50 +/- 4.08 %); type: organism-based; details: in vivo, 168 h, time 7 day
[9] = Acute toxicity in Swiss albino mouse assessed as haemoglobin level at 1000 mg/kg, po measured after 7 days (reference value: 10.86 +/- 0.87 g/dL); type: organism-based; details: in vivo, 168 h, time 7 day
[10] = Acute toxicity in Swiss albino mouse assessed as monocyte count at 300 mg/kg, po measured after 7 days (reference value: 12.58 +/- 2.86 %); type: organism-based; details: in vivo, 168 h, time 7 day
Calvarial osteoblast [11] = test: Induction of osteoblast differentiation in mouse calvarial osteoblast assessed as increase in OCN mRNA expression at 1 pM incubated for 48 hrs by qPCR analysis; type: functional, cell-based; method in brief: as §1
[12] = Acute toxicity in Swiss albino mouse assessed as absolute spleen weight at 1000 mg/kg, po measured after 7 days (reference value: 0.17 +/- 0.03 g); type: organism-based; details: in vivo, 168 h, time 7 day
[13] = Acute toxicity in Swiss albino mouse assessed as ALKP level at 50 mg/kg, po measured after 7 days (reference value: 379.25 +/- 27.08 U/L); type: organism-based; details: in vivo, 168 h, time 7 day
[14] = Clearance in Sprague-Dawley rat at 1 mg/kg, po measured upto 24 hrs by LC-MS/MS analysis; type: ADME, organism-based; details: in vivo; method in brief: as §2
[15] = Acute toxicity in Swiss albino mouse assessed as cholesterol level at 300 mg/kg, po measured after 7 days (reference value: 265.76 +/- 24.78 mg/dL); type: organism-based; details: in vivo, 168 h, time 7 day
[16] = Tmax in Sprague-Dawley rat at 1 mg/kg, po measured upto 24 hrs by LC-MS/MS analysis; type: ADME, organism-based; details: in vivo; method in brief: as §2
[17] = Oral bioavailability in Sprague-Dawley rat at 1 mg/kg measured upto 24 hrs by LC-MS/MS analysis; type: ADME, organism-based; details: in vivo
Method in brief: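 Oral (1 mg kg-1, 0.25% CMC) and i.v. (1 mg kg-1 bolus) groups of female SD rats, n = 4 each, sampled to 24 h and assayed by plasma LC-MS/MS. AUC0-∞ = AUC0-t + Clast/kel. %F = (AUC oral × dose i.v.)/(AUC i.v. × dose oral) × 100.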

[18] = Acute toxicity in Swiss albino mouse assessed as tissue protein level at 5 mg/kg, po measured after 7 days (reference value: 0.029 +/- 0.004 mg/ml); type: organism-based; details: in vivo, 168 h, time 7 day
[19] = Acute toxicity in Swiss albino mouse assessed as basophil count at 300 mg/kg, po measured after 7 days (reference value: 1.50 +/- 0.29 %); type: organism-based; details: in vivo, 168 h, time 7 day

CCCCN(C)C(=O)CCCCOc1ccc([C@H]2c3ccc(OC)cc3OC(C)(C)[C@@H]2c2ccccc2)cc1
Activity (Calvarial osteoblast [1]): Active
Activity [2]: 1.54%
Activity [3]: 0.46%
half-life [4]: 3.52 h
Vd [5]: 5.822 L/kg
Activity [6]: 0.11 g
Activity [7]: 1.17%
Activity [8]: 46.03%
Activity [9]: 11.35 g/dL
Activity [10]: 8.99%
Activity (Calvarial osteoblast [11]): Active
Activity [12]: 0.1 g
Activity [13]: 306.33 U/L
CL [14]: 18.3 mL/min/kg
Activity [15]: 257.26 mg/dL
Tmax [16]: 1.5 h
bioavailability [17]: 13.2%
Activity [18]: 0.035 mg/mL
Activity [19]: 1.25%
